Yeast tox: Inhibitors of S. cerevisiae growth, toxicity. S. cerevisiae wild-type growth, A595 turbidity, 16 h. growth inhibition, % at 25 µM (by protocol). 0.3% of 30,000 active. AID 685;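 active = mutant and wild-type yeast strains alike exhibit over 30% growth inhibition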
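system = S. cerevisiae wild-type or eIF2Bepsilon-R284H mutant strain | buffer or medium = YPD medium | dosing = one dose, 25 µM compound, 0.2% DMSO | schedule = 16 h at 30 °C | measured by = A595 turbidity | evaluation = growth inhibition (%) versus cell controls and blanks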
eIF2B yeast act: modulators of yeast eIF2B activity; S. cerevisiae eIF2B-epsilon R284H, GCN4-lacZ luminescence; inhibition, % at 25 µM (by protocol); 0.91% of 27,000 active;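 active = mutant luminescence inhibited past about 50% while wild type luminescence and mutant growth stay under set limits, limit read from the data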
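Material – yeast eIF2B-epsilon R284H mutant carrying GCN4–beta-galactosidase fusion · Medium – YPD yeast growth medium · Compound – one concentration, 25 µM, 0.25% DMSO · Times – 16 h at 30 °C exposure · Signal – Beta-Glo luminescence plus absorbance at 595 nm · Read-out – % inhibition of reporter signal and growth versus controls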
Large screens that a line does not name were inactive. A selection: hits, their analogues and other compounds. The true share with any hit is near 1.1%.

O=c1c(Cl)c(N2CCCCC2)cnn1-c1nc2ccccc2[nH]1	eIF2B yeast act 73
Cn1c(=O)c2c(nc(Oc3ccc4c(c3)OCO4)n2Cc2ccc(Br)cc2)n(C)c1=O	eIF2B yeast act 57
CCC1CCCCN1C(=O)Cn1c(C(=O)OC)cc2ccsc21 (stereo unspecified)	none
COc1ccc(C)cc1NC(=O)CSc1nnc(CC(=O)Nc2ccccc2C)n1C	none (no result: eIF2B yeast act)
COc1ccc(C(=S)N2CCNCC2)cc1	none
CCN(CC)CCNC1=CC(=O)OC12CCCCC2	none
O=C(CCSc1nnc(-c2ccco2)o1)Nc1ccc(Cl)cc1	eIF2B yeast act 57
CCOC(=O)c1ccc(NCc2ccncc2)cc1	none
COc1cc(OC)c(-c2nn3c(-c4ccncc4)nnc3s2)cc1OC	none
Cc1ccc(C)c(N(C)S(=O)(=O)c2cccc3nsnc23)c1	none
N#Cc1ccc(-c2ccco2)nc1SCc1ccccc1	none
O=C(COc1cccc2ccccc12)Nc1nc2ccccc2[nH]1	Yeast tox 30 (no result: eIF2B yeast act)
COc1ccc(N/C=C(\C#N)c2nc3ccccc3n2C)c(OC)c1	eIF2B yeast act 58
CCC(Sc1nc2sc(C(=O)OC)c(C)c2c(=O)n1N)C(=O)N(CC)CC (stereo unspecified)	none
CC(C)C(=O)N(c1ccc(F)cc1)C1C=CS(=O)(=O)C1 (stereo unspecified)	none
Cc1ccc2nc3sc(C(=O)N4CCOCC4)c(N)c3cc2c1	none (no result: eIF2B yeast act)
CCC(Sc1nc2sc(C(=O)OC)c(C)c2c(=O)n1N)C(=O)NCC1CCCO1 (stereo unspecified)	eIF2B yeast act 50
COc1cc(/C=C/C(=O)c2c(O)cc(C)oc2=O)cc(OC)c1O	none
CC1(C)CC(=O)C(Sc2nnc(-c3ccc(NS(C)(=O)=O)cc3)n2Cc2ccco2)C(=O)C1	none
N=c1c(-c2nc3ccccc3[nH]2)cc(C(=O)c2cccs2)nn1-c1ccc(Cl)cc1	none (no result: eIF2B yeast act)
Cc1ccc(-c2cn(S(=O)(=O)c3cccc4nsnc34)nc2N)cc1	eIF2B yeast act 58
COc1ccc(OCC(=O)NCc2cccnc2)cc1	none (no result: Yeast tox)
CCSc1nnc(NC(=O)CSc2nc3c(c(=O)n2-c2ccccc2OC)SCC3)s1	none
COc1ccc(OCC(O)CN2CCCCCC2)cc1 (stereo unspecified)	none
CCCN(C(=O)c1cccs1)c1nnc(-c2ccncc2)s1	none (no result: Yeast tox)
Cn1c(SC2C(=O)CC(C)(C)CC2=O)nnc1-c1ccco1	eIF2B yeast act 60
CCc1ccc2c(c1)C1(NN=C(c3ccc(C)cc3)S1)C(=O)N2 (stereo unspecified)	eIF2B yeast act 60 (no result: Yeast tox)
CCOC(=O)c1c(N)nn(C(C)=O)c1-c1ccccc1	eIF2B yeast act 54
O=S(=O)(NCC1CCCO1)c1ccc(S(=O)(=O)N2CCCC2)cc1 (stereo unspecified)	none
Cc1ccc(-c2nnc(SCC(=O)N3CCOCC3)nc2-c2ccc(C)cc2)cc1	none
CN1C(=O)N(C)C2(c3ccccc3)NC(=O)NC12c1ccccc1 (stereo unspecified)	eIF2B yeast act 54
CCN(CCCNC(=O)c1[nH]c(C)c(C(C)=O)c1C)c1ccccc1	none
CN=C1S/C(=C\c2cccn2-c2cccc(Br)c2)C(=O)N1C	none
CCOc1ccc(NC(=O)C2CCN(c3nnnn3-c3ccccc3)CC2)cc1	none (no result: eIF2B yeast act)
COc1ccc(Nc2nc(N3CCCCC3)nc3ccccc23)c(OC)c1	none
CCOC(=O)C(/C=N/c1cc(C)nn1-c1ccccc1)=C(\C)O	none
Cc1ccc(-n2c(N)c(C(N)=O)sc2=S)c(C)c1	none
COc1ccc(Cl)cc1-n1c(N)c(C(N)=O)sc1=S	eIF2B yeast act 53
COc1ccc(C2CC(c3cccs3)=Nc3ccccc3S2)cc1 (stereo unspecified)	none
CCOC(=O)c1ccc(NS(=O)(=O)c2cnc[nH]2)cc1	none
CCCCCOC(=O)Cn1c(SCC(=O)Nc2ccccc2)nc2c1c(=O)[nH]c(=O)n2C	eIF2B yeast act 60
Oc1ccccc1-c1nnc(-c2ccc(C(F)(F)F)cc2)o1	eIF2B yeast act 53
Cc1ccc(CN2C(=O)CCC2C(=O)NCCN(CC(C)C)CC(C)C)cc1 (stereo unspecified)	none
Cn1c(/C(C#N)=C(\O)CN2CCN(Cc3ccccc3)CC2)nc2ccccc21	eIF2B yeast act 64
COc1ccc2cc3c(N)c(C(=O)N4CCCC4)sc3nc2c1	eIF2B yeast act 54
N#CC1=C(N)N2C(=C(C#N)C1c1ccccc1)Sc1ccccc12 (stereo unspecified)	none
CCC(=C(c1ccc(OC)cc1)c1ccc(OC)cc1)c1cn(CC(O)CN2CCN(C)CC2)c2ccccc12 (stereo unspecified)	Yeast tox 102
CN1C(=O)NC2(O)C(=O)c3ccccc3C12O (stereo unspecified)	none (no result: eIF2B yeast act)
Cc1cc2c(c(=O)n1CC1CCCO1)C(c1ccco1)C(C#N)=C(N)O2 (stereo unspecified)	eIF2B yeast act 64
CCOC(=O)Cn1c(=O)c2c(nc3n2CCN3c2ccc(C)cc2)n(C)c1=O	none
O=C(O)c1ccc(CSc2n[nH]c(-c3ccco3)n2)cc1	eIF2B yeast act 67
